The values that follow come from ChEMBL document CHEMBL4020820, “Insights into the Impact of a Membrane-Anchoring Moiety on the Biological Activities of Bivalent Compounds As Potential Neuroprotectants for Alzheimer's Disease” (J Med Chem, 2018).

Series [1] can be described thus: Neuroprotective activity against tetracycline removal-induced cytotoxicity in human MC65 cells assessed as increase in cell viability after 72 hrs by MTT assay. Type of series: functional, cell-based. Particulars: MC65, 72 h. The method in brief: (§1)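 MC65 cells kept in DMEM/10% FBS with 1 µg/mL tetracycline and G418. Cells washed twice with PBS, seeded in Opti-MEM at 4×10^4/well without tetracycline, given compound (0.3 µM, alone or in combination), 72 h at 37 °C. MTT added for 4 h, formazan dissolved in DMSO, A570 read. Viability as % of +TC controls; six replicates, ≥3 independent runs.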

For another series, the system named is Cortical neurone. Briefly: Neuroprotective activity in E17 rat primary cortical neurons assessed as increase in neurite outgrowth after 4 days by DAPI-staining based assay. Type of series: functional, cell-based. The method in brief: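 Rat E17 cortical neurons on poly-D-lysine coverslips (2×10^4/well) in neurobasal/B27/Glutamax, treated with DMSO or compound from DIV1. Fixed at DIV5 in 4% PFA; neurites immunostained for beta III tubulin, nuclei with DAPI.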

A further series relates to N2a. Briefly: Neuroprotective activity in mouse N2A cells assessed as increase in neurite outgrowth at 0.3 uM after 48 hrs by fluorescent microscopic method. Format: functional, cell-based. The gist of the method: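 N2a cells seeded at 1×10^4/well in MEM with 0.5% FBS plus compound (0.3 µM) for 48 h. Neurite outgrowth stain, then fluorescence imaging at 10× (20 images per well). Average neurite length quantified; mean ± SEM, n=3.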

Series [2] concerns Brain. The series can be described thus: Effect on oxidative phosphorylation efficiency in C57BL/6 mouse brain mitochondria assessed as ADP/O ratio at 3.3 uM using succinate as substrate (reference value: 1.3 +/- 0.2). Type of series: ADME.
Series [3] has as its system Brain. Briefly: Effect on oxidative phosphorylation efficiency in C57BL/6 mouse brain mitochondria assessed as respiratory control ratio using glutamate at 3.3 uM (reference value: 3.8 +/- 0.5). Type of series: ADME.
For series [4], the system named is Brain. Briefly: Effect on oxidative phosphorylation efficiency in C57BL/6 mouse brain mitochondria assessed as ADP/O ratio at 3.3 uM using glutamate (reference value: 2.3 +/- 0.3). Format: ADME.
Series [5] in a line: Effect on electron transport chain mitochondrial complex-3 activity in C57BL/6 mouse brain mitochondria assessed as change in initial rate of reduction of cytochrome C at 3.3 uM in presence of decylubiquinone by spectrophotometry. Type of series: ADME. The method in brief: (§2)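 Frozen-thawed C57BL/6 mouse brain mitochondria solubilized in 5% cholate (pH 7.2), diluted in KME buffer (100 mM KCl, 50 mM MOPS, 1 mM EGTA), treated with compound at 3.3 µM. Complex I: NADH consumption at 340 nm with 100 µM antimycin A, 1 mM decylubiquinone, 150 µM NADH, 40 µg/mL protein, ± 7.5 µM rotenone. Complex IV taken after background subtraction. Mean ± SEM, n=4.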

In series [6] the test system is Brain. Briefly: Effect on oxidative phosphorylation efficiency in C57BL/6 mouse brain mitochondria assessed as change in state 3 respiratory rate of glutamate at 3.3 uM relative to control. Format: ADME.
Series [7] deals with Lipid bilayer. The series can be described thus: Binding affinity to DPPC membrane assessed as appearance of disordered membrane structure at […] at 25 degC by SAXD analysis. The method in brief:
(§3)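 DPPC (2 mg) with compound at 10:1 lipid:compound molar ratio, hydrated in 100 mM NaCl, 25 mM Hepes pH 7.4, vortexed at 55 °C to form multilamellar vesicles. Small- and wide-angle X-ray diffraction at 25 and 50 °C; 10 min equilibration, 10 min exposure; d-spacings and chain packing read from reflections.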

Series [8] in a line: Effect on electron transport chain mitochondrial complex-2 activity in C57BL/6 mouse brain mitochondria assessed as change in rate of oxidation of DCPIP at 3.3 uM using succinate as substrate in presence of decylubiquinone by spectrophotometry. Type of series: ADME. The method in brief:
as §2

Series [9] deals with Brain. The series can be described thus: Effect on oxidative phosphorylation efficiency in C57BL/6 mouse brain mitochondria assessed as change in state 4 respiratory rate of succinate at 3.3 uM. Format: ADME.
Series [10] deals with Brain. The series can be described thus: Effect on oxidative phosphorylation efficiency in C57BL/6 mouse brain mitochondria assessed as decrease in ADP-stimulated respiratory rate of glutamate at 3.3 uM. Format: ADME.
Series [11] relates to Lipid bilayer. Briefly: Binding affinity to DPPC membrane assessed as phase separation in membrane structure at […] at 50 degC by SAXD analysis. The gist of the method:
as §3

The test system of series [12] is Lipid bilayer. The series can be described thus: Binding affinity to DPPC membrane assessed as shift in onset of transition temperature at 40:1 […] molar ratio by differential scanning calorimetry. The gist of the method: (§4)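 Multilamellar DPPC vesicles (2 mg lipid) with compound at various lipid:compound molar ratios (40:1 up to 5:1) in 100 mM NaCl, 25 mM Hepes pH 7.4, made by vortexing at 55 °C. Samples degassed 10 min, buffer as reference. DSC scans 10–60 °C at 60 °C/h. Traces normalized to DPPC content. Onset (Tc), completion temperature and enthalpy taken from thermograms.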
For orientation: DSC measures the heat that a sample takes up or gives off during a temperature scan.

Series [13] concerns Lipid bilayer. The series can be described thus: Binding affinity to DPPC membrane assessed as appearance of disordered membrane structure at […] at 25 degC by WAXD analysis. Particulars: in the assay text read “SAXD analysis” for “WAXD analysis”. The method in brief:
as §3

Series [14] has as its system Brain. Briefly: Effect on oxidative phosphorylation efficiency in C57BL/6 mouse brain mitochondria assessed as change in state 3 respiratory rate of succinate at 3.3 uM. Format: ADME.
The subject of series [15] is Brain. Briefly: Effect on oxidative phosphorylation efficiency in C57BL/6 mouse brain mitochondria assessed as respiratory control ratio at 3.3 uM using succinate as substrate (reference value: 2.3 +/- 0.2). Format: ADME.
Series [16] can be described thus: Effect on electron transport chain mitochondrial complex-4 activity in C57BL/6 mouse brain mitochondria assessed as change in first-order rate of consumption of reduced cytochrome C at 3.3 uM measured over 7.5 mins by spectrophotometry. Format: ADME. Particulars: 0.125 h. The method in brief:
as §2

Series [17] is described as follows: Effect on electron transport chain mitochondrial complex-1 activity in C57BL/6 mouse brain mitochondria assessed as change in rate of NADH consumption at 3.3 uM in presence of antimycin A/decylubiquinone by spectrophotometry. Type of series: ADME. The gist of the method:
as §2

Series [18] relates to Lipid bilayer. Briefly: Binding affinity to DPPC membrane assessed as change in enthalpy by differential scanning calorimetry (reference value: 8.7 kcal/mol). The method in brief: as §4
The test system of series [19] is Lipid bilayer. The series can be described thus: Binding affinity to DPPC membrane assessed as phase transition completion temperature at 5:1 […] molar ratio by differential scanning calorimetry (reference value: 43.1 degC). The gist of the method:
as §4

The test system of series [20] is Lipid bilayer. Briefly: Binding affinity to DPPC membrane assessed as increase in membrane thickness at […] at 50 degC by SAXD analysis. The gist of the method: as §3
The subject of the next series is MC65. Briefly: Neuroprotective activity against tetracycline removal-induced cytotoxicity in human MC65 cells assessed as increase in cell viability at 0.3 uM after 72 hrs by MTT assay. Type of series: functional, cell-based. The method in brief:
as §1
(In general: Formazan colour is commonly taken as a measure of viable cells.)

Molecules are shown by their SMILES. Calls of active or inactive are those of the source. No cut-off for these calls is given here.

As a reminder, the EC50 is the concentration giving half of the maximal effect. Consider `COc1cc(/C=C/C(=O)/C(Cc2cn(CCCCCCNC(=O)COCC(=O)NCCCCN[C@H]3CC[C@@]4(C)C(=CC[C@H]5[C@@H]6CC[C@H]([C@H](C)CCCC(C)C)[C@@]6(C)CC[C@@H]54)C3)nn2)=C(O)/C=C/c2ccc(O)c(OC)c2)ccc1O`, for which, in series [1], the 50% effective concentration (EC50) stood at 212 nM.
As to `COc1cc(/C=C/C(=O)/C(Cc2cn(CCCCCCNC(=O)COCC(=O)NCCCCO[C@H]3CC[C@@]4(C)C(=CC[C@H]5[C@@H]6C[C@@H]7O[C@]8(CC[C@@H](C)CO8)[C@@H](C)[C@@H]7[C@@]6(C)CC[C@@H]54)C3)nn2)=C(O)/C=C/c2ccc(O)c(OC)c2)ccc1O`, the result in the series with Cortical neurone and in the series on N2a was Active. Further, the concentration giving a half-maximal response (EC50) in [1] is 30.3 nM.
Take `COc1cc(/C=C/C(=O)/C(Cc2cn(CCNC(=O)COCC(=O)NCCCCO[C@H]3CC[C@@]4(C)C(=CC[C@H]5[C@@H]6C[C@@H]7O[C@]8(CC[C@@H](C)CO8)[C@@H](C)[C@@H]7[C@@]6(C)CC[C@@H]54)C3)nn2)=C(O)/C=C/c2ccc(O)c(OC)c2)ccc1O`: the Ratio with Brain [2] turned out to be 1.1; with Brain [3], 3.9; in the series with Brain [4], 2.3; with Brain [15] it was 2.1. The outcome with Cortical neurone, with Lipid bilayer [7], in the series on N2a, in the series with Lipid bilayer [11], in the series on Lipid bilayer [12] and in the series with Lipid bilayer [13] was Active. In addition, the Activity entry in series [5] was “Not Active”; in the series with Brain [6], 11.5%; in series [8] it was “Not Active”; in the series on Brain [9], “Non-Toxic”; in the series with Brain [10] it was “Toxic”; with Brain [14], “Non-Toxic”. Further, the Activity result in series [16] and in series [17] was “Not Active” each time. The EC50 in [1] came to 8.3 nM. Also, the deltaH with Lipid bilayer [18] is 3 to 5 kcal/mol. Further, the T in the series on Lipid bilayer [19] stood at 42.4 °C.
Turning to `COc1cc(/C=C/C(=O)/C(Cc2cn(CCCCCCNC(=O)COCC(=O)NCCCCO[C@H]3CC[C@@]4(C)C(=CC[C@H]5[C@@H]6CC[C@H]([C@H](C)CCCC(C)C)[C@@]6(C)CC[C@@H]54)C3)nn2)=C(O)/C=C/c2ccc(O)c(OC)c2)ccc1O`, the 50% effective concentration (EC50) in [1] was 1850 nM.
Take `COc1cc(/C=C/C(=O)/C(Cc2cn(CCNC(=O)COCC(=O)NCCCCO[C@H]3CC[C@@]4(C)C(=CC[C@H]5[C@@H]6CC[C@H]([C@H](C)CCCC(C)C)[C@@]6(C)CC[C@@H]54)C3)nn2)=C(O)/C=C/c2ccc(O)c(OC)c2)ccc1O`: the Ratio in the series on Brain [2] was determined as 1.2; in the series on Brain [3], 4.4; in the series with Brain [4], 2.4; with Brain [15], 2.4. Besides, the outcome in the series on Lipid bilayer [7], with Lipid bilayer [11], in the series on Lipid bilayer [12] and with Lipid bilayer [13] was Active. Moreover, the EC50 in series [1] was found to be 296 nM. The deltaH in the series on Lipid bilayer [18] lay within 3 to 5 kcal/mol.
Consider `COc1cc(/C=C/C(=O)/C(Cc2cn(CCNC(=O)COCC(=O)NCCCCN[C@H]3CC[C@@]4(C)C(=CC[C@H]5[C@@H]6CC[C@H]([C@H](C)CCCC(C)C)[C@@]6(C)CC[C@@H]54)C3)nn2)=C(O)/C=C/c2ccc(O)c(OC)c2)ccc1O`, for which the Ratio in the series on Brain [2] amounted to 1.1; with Brain [3], 3.9; in the series on Brain [4] it was 2.4; in the series with Brain [15], 2.6. Moreover, the outcome in the series with Lipid bilayer [7], with Lipid bilayer [12], in the series with Lipid bilayer [13] and with Lipid bilayer [20] was Active. Further, the concentration giving a half-maximal response (EC50) in [1] was determined as 56.5 nM. Moreover, the deltaH in the series with Lipid bilayer [18] was 3 to 5 kcal/mol. Also, the T in the series on Lipid bilayer [19] came to 42.4 °C.
Regarding `CCCCNC(=O)COCC(=O)NCCn1cc(C/C(C(=O)/C=C/c2ccc(O)c(OC)c2)=C(O)\C=C\c2ccc(O)c(OC)c2)nn1`, the result in the series with N2a and in the series with MC65 was inactive. Besides, the Ratio in the series on Brain [15] is listed as 1.2.
